Assay results taken from ChEMBL document CHEMBL1154229 (Bioorg Med Chem Lett, 2009).

What was measured:
Cytochrome P450 2C9 = Cytochrome P450 2C9 (Homo sapiens, UniProt P11712); test: Inhibition of CYP2C9; assay type: ADME
[1] = Volume of distribution at steady state in rat at 1 mg/kg, iv and 2 mg/kg, po; assay type: ADME, organism-based; conditions: in vivo, read-out: Vdss
Outline: (§1)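 Rats dosed IV at 1 mg/kg (n = 2) and PO at 2 mg/kg (n = 3). Blood drug levels measured by LC/MS/MS after protein precipitation with acetonitrile.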

[2] = Bioavailability in rat at 1 mg/kg, iv and 2 mg/kg, po; assay type: ADME, organism-based; conditions: in vivo; outline: as §1
[3] = molecular target: T1, Bifunctional epoxide hydrolase 2 (Homo sapiens, UniProt P34913); test: Inhibition of human soluble epoxide hydrolase in HEK293 cells assessed as DHET production; assay type: cell-based
T1 sequence (P34913 whole entry): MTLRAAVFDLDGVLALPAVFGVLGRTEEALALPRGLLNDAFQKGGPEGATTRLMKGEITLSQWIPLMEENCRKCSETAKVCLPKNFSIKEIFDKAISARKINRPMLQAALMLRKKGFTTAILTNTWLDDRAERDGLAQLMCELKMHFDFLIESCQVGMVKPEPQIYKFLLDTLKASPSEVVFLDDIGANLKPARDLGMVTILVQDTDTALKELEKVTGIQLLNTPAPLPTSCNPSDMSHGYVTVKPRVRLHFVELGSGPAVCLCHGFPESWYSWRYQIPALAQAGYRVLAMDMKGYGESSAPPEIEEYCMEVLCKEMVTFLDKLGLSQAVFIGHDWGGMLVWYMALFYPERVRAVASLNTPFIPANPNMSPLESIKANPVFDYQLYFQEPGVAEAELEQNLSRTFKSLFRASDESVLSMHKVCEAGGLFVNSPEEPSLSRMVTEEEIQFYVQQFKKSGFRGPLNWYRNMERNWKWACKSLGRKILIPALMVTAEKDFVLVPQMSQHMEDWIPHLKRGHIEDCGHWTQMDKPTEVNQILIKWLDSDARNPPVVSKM
Outline: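 Whole-cell 14,15-DHET production assay in HEK293 cells, run with or without 10% human serum. Values come from one or two experiments, each in triplicate, with repeats within 20%.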

[4] = molecular target: T1, Bifunctional epoxide hydrolase 2; test: Inhibition of human soluble epoxide hydrolase
Epoxide hydrolase 1 = molecular target: T2, Epoxide hydrolase 1 (Homo sapiens, UniProt P07099); test: Inhibition of human microsomal epoxide hydrolase
T2 sequence (P07099 whole entry): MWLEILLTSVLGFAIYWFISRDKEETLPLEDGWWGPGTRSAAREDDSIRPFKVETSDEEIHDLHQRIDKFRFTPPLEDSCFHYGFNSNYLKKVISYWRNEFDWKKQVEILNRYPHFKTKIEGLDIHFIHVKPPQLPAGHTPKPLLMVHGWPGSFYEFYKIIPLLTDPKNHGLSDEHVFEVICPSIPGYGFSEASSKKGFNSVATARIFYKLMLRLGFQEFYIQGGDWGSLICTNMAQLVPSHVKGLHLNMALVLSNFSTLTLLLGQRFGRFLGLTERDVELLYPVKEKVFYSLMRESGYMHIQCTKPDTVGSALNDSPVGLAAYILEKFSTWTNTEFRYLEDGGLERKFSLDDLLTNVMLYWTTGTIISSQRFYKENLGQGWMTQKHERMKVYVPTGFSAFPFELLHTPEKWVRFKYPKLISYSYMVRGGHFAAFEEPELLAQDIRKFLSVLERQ
Outline: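 Human mEH used as the counterscreen enzyme. Values come from one or two experiments, each in triplicate, with repeats within 20%.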

Cytochrome P450 2D6 = Cytochrome P450 2D6 (Homo sapiens, UniProt P10635); test: (§2) Inhibition of CYP2D6; assay type: ADME
[5] = Clearance in rat at 1 mg/kg, iv and 2 mg/kg, po; assay type: ADME, organism-based; conditions: in vivo; outline: as §1
Cytochrome P450 3A4 = Cytochrome P450 3A4 (Homo sapiens, UniProt P08684); test: Inhibition of CYP3A4; assay type: ADME
[6] = Inhibition of potassium channel IKr
[7] = molecular target: Sodium channel protein type 5 subunit alpha (Homo sapiens, UniProt Q14524); test: Inhibition of Nav1.5 channel
[8] = Half life in rat at 1 mg/kg, iv and 2 mg/kg, po; assay type: ADME, organism-based; conditions: in vivo; outline: as §1
[9] = molecular target: T3, Bifunctional epoxide hydrolase 2 (Rattus norvegicus, UniProt P80299); test: Inhibition of rat soluble epoxide hydrolase
T3 sequence (P80299 whole entry): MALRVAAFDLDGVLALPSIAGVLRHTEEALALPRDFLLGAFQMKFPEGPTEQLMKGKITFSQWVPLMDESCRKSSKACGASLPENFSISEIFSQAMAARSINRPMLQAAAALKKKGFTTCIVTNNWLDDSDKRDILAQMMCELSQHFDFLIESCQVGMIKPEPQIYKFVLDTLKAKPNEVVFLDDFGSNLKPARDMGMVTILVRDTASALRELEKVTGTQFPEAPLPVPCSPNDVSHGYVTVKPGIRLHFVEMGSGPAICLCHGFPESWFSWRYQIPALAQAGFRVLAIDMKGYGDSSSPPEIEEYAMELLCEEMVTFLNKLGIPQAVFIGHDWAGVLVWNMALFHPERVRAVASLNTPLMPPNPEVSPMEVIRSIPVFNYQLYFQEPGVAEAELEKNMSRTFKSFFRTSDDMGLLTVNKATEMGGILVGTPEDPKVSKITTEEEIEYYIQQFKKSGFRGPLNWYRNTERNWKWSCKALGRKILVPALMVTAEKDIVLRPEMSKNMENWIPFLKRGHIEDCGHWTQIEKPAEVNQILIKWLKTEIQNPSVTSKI

L-type calcium channel = test: Inhibition of calcium channel diltiazem binding site
CYP2D6 = CYP2D6 (Homo sapiens, UniProt P10635); test: as §2; assay type: ADME
CYP2D6, sequence (P10635 whole entry): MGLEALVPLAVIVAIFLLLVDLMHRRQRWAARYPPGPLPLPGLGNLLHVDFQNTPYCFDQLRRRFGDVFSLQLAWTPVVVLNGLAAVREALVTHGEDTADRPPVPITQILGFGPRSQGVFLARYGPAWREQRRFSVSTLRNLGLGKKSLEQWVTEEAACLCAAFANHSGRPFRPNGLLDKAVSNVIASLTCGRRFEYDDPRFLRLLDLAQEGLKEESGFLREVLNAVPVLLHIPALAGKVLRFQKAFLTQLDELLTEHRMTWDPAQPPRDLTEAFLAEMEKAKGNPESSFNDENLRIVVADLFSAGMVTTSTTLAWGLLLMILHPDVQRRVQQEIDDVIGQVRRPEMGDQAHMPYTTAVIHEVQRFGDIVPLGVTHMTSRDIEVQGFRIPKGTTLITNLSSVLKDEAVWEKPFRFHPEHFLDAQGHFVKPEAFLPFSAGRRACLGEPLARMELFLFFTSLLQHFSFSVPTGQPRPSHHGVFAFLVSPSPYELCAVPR

Cytochrome P450 2C9, sequence (P11712 whole entry): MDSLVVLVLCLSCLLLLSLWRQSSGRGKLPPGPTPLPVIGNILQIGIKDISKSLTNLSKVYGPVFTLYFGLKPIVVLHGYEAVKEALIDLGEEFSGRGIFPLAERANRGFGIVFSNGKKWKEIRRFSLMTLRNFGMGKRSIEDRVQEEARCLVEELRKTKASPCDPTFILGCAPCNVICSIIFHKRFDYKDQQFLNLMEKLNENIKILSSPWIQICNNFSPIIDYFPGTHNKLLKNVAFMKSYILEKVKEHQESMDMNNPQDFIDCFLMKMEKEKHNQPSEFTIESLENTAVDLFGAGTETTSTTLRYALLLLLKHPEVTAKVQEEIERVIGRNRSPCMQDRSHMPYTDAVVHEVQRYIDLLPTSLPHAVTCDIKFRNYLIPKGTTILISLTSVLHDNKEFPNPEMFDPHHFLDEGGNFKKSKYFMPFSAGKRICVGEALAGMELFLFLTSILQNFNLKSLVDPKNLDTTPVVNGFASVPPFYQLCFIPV
Cytochrome P450 2D6, sequence (P10635 whole entry): as the sequence (P10635 whole entry) above
Sodium channel protein type 5 subunit alpha, sequence (Q14524 whole entry): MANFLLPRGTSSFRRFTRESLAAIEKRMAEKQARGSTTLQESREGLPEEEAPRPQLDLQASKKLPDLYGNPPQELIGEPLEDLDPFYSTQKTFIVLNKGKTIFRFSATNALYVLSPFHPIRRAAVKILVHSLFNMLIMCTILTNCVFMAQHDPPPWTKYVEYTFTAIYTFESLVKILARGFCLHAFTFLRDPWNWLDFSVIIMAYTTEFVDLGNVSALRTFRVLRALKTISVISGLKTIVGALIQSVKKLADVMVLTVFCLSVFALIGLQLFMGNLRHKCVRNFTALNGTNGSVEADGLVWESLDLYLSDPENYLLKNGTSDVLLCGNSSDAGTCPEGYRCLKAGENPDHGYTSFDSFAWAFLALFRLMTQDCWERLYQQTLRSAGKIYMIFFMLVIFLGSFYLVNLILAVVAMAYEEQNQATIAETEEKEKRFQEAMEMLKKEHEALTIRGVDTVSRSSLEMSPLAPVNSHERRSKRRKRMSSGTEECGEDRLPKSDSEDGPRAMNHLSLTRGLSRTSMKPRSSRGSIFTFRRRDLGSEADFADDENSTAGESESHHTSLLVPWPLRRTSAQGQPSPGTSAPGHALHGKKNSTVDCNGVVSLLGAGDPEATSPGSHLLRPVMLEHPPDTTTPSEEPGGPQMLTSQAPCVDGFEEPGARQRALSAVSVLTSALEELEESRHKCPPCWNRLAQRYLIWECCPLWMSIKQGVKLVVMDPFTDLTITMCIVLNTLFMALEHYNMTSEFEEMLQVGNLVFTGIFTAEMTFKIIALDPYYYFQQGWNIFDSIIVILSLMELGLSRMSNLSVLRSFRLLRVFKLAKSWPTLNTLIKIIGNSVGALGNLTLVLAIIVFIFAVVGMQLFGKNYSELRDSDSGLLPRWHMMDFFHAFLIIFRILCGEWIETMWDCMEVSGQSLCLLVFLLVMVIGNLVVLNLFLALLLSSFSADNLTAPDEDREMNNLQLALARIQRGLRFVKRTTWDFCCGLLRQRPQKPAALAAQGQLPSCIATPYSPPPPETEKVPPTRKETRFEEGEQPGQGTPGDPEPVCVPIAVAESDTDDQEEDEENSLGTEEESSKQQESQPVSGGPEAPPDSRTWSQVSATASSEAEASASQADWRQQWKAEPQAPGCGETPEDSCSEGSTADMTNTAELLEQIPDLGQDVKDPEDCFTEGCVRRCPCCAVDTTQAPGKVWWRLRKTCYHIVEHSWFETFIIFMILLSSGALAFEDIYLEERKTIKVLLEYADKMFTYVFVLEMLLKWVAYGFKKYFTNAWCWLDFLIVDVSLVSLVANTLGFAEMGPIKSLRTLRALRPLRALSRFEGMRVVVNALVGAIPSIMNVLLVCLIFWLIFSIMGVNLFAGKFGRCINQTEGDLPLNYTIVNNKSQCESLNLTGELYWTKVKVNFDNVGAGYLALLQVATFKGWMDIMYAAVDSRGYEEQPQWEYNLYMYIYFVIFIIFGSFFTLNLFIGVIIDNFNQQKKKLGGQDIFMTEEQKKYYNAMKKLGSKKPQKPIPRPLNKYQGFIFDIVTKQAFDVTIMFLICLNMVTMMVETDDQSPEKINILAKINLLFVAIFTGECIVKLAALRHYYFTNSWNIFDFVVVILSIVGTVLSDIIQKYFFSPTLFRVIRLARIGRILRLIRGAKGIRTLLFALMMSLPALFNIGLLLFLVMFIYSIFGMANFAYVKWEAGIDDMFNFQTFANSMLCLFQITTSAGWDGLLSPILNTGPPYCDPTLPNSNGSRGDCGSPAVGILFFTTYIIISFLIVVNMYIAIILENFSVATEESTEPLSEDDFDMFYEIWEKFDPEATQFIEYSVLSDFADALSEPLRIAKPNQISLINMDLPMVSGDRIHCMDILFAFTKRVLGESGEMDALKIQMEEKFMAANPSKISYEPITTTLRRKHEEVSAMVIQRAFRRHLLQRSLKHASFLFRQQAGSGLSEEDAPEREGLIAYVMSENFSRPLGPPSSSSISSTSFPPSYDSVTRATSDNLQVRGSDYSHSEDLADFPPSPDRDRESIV
Cytochrome P450 3A4, sequence (P08684 whole entry): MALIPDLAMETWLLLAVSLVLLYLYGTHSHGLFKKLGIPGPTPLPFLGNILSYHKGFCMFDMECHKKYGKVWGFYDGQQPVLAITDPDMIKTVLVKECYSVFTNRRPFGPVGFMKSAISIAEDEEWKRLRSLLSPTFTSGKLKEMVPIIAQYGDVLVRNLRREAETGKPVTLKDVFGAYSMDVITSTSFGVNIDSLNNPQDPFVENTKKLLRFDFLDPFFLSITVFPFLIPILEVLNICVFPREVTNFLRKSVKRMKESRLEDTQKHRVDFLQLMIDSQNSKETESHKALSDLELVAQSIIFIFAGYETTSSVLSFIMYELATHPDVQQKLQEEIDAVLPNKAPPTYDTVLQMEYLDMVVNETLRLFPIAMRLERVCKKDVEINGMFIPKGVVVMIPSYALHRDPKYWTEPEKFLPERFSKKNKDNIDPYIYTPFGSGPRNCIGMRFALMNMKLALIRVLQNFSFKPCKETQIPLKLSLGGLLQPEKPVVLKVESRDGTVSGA

SMILES | IC50 (Cytochrome P450 2C9) [µM] | Vd [1] [L/kg] | bioavailability [2] [%] | IC50 [3] [µM] | IC50 [4] [µM] | IC50 (Epoxide hydrolase 1) [µM] | IC50 (Cytochrome P450 2D6) [µM] | clearance [5] [mL/min/kg] | IC50 (Cytochrome P450 3A4) [µM] | IC50 [6] [µM] | IC50 [7] [µM] | half-life [8] [h] | IC50 [9] [µM] | IC50 (L-type calcium channel) [µM] | IC50 (CYP2D6) [µM]
O=C(Nc1ccc(Cl)cc1)N1CCCC(CCc2nn[nH]n2)(c2ccccc2)C1 (configuration not stated) | > 10 | 1.4 | 0.17 | < 0.001 | 0.005 | > 100 | 10 | 124 | < 10 | 3 | > 10 | 0.39 | 0.059 | – | –
CC1(c2ccccc2)CCCN(C(=O)Nc2ccc(Cl)cc2)C1 (configuration not stated) | > 10 | 12 | 13 | < 0.001 | 0.001 | > 100 | > 10 | 43 | < 10 | 12 | > 10 | 3.9 | 0.005 | 1.7 | –
O=C(O)CCC1(c2ccccc2)CCCN(C(=O)Nc2ccc(Cl)cc2)C1 (stereo in doubt; 2b) | > 10 | 0.8 | 84 | 0.004 | – | > 100 | > 10 | 4 | > 10 | > 30 | > 10 | 3.2 | 0.076 | > 30 | –
CC1(c2ccccc2)CCCN(C(=O)NCc2ccc(Cl)cc2Cl)C1 (configuration not stated) | > 10 | – | – | – | < 0.001 | – | – | – | < 10 | 20 | < 10 | – | 0.003 | 2 | < 10
NC(=O)CCC1(c2ccccc2)CCCN(C(=O)Nc2ccc(Cl)cc2)C1 (configuration not stated) | > 10 | 0.88 | 13 | < 0.001 | – | > 100 | > 10 | 116 | > 10 | 7 | – | 4.4 | 0.026 | – | –
O=C(O)CCC1(c2ccc(C(F)(F)F)cc2)CCCN(C(=O)Nc2ccc(Cl)cc2)C1 (configuration not stated) | > 10 | – | – | < 0.001 | 0.005 | > 100 | > 10 | – | > 10 | > 30 | > 10 | – | 0.12 | > 30 | –
O=C(O)CCC1(c2ccccc2C(F)(F)F)CCCN(C(=O)Nc2ccc(Cl)cc2)C1 (configuration not stated) | > 10 | – | – | < 0.001 | 0.016 | > 100 | > 10 | – | > 10 | > 30 | > 10 | – | 0.07 | > 30 | –
CC1(c2ccccc2)CCCN(C(=O)N[C@H]2C[C@@H]2c2ccccc2)C1 (some centres not stated) | < 10 | – | – | < 0.001 | 0.001 | > 100 | – | – | < 10 | 26 | > 10 | – | 0.004 | 10 | –
O=C(Nc1ccc(Cl)cc1)N1CCCC(CCCO)(c2ccccc2)C1 (configuration not stated) | < 10 | – | – | < 0.001 | 0.0013 | > 100 | > 10 | – | < 10 | 6 | > 10 | – | 0.01 | 5 | –
O=C(O)CC1(c2ccccc2)CCCN(C(=O)Nc2ccc(Cl)cc2)C1 (configuration not stated) | > 10 | – | – | 0.038 | 0.052 | > 100 | > 10 | – | > 10 | > 30 | > 10 | – | 0.398 | > 30 | –
O=C(O)CCCCC1(c2ccccc2)CCCN(C(=O)Nc2ccc(Cl)cc2)C1 (configuration not stated) | > 10 | – | – | < 0.001 | 0.005 | > 100 | > 10 | – | > 10 | > 30 | > 10 | – | 0.12 | > 30 | –
CC1(c2ccccc2)CCCN(C(=O)NCc2ccc(-c3ccc4[nH]ccc4c3)cc2)C1 (configuration not stated) | < 10 | – | – | 0.003 | – | 14 | 10 | – | > 10 | 0.8 | > 10 | – | 0.006 | 1 | –
CC1(c2ccccc2)CCCN(C(=O)NCc2ccc(-c3ccccn3)cc2)C1 (configuration not stated) | < 10 | – | – | < 0.001 | 0.001 | 47 | 10 | – | < 10 | 4 | > 10 | – | 0.003 | 0.5 | –
O=C(Nc1ccc(Cl)cc1)N1CCCC(CCO)(c2ccccc2)C1 (configuration not stated) | < 10 | – | – | < 0.001 | 0.001 | > 100 | 10 | – | > 10 | 0.07 | > 10 | – | 0.015 | 0.9 | –
